Bioassay records: PubChem, several laboratories
Shown are actives, neighbours in structure and some others; about 1.4% of the full set was active somewhere.
NR2E3 ag-1 – NR2E3 agonists in two-hybrid cells, primary screen, cell-based, luminescence, CHO-S, Gal4-NCOR/VP16-NR2E3. AID 602229, 2012. inhibition of corepressor binding, % at 3.98 µM. hit rate 0.35% among 360,000. luciferase;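 active = inhibition above the mean of all tested compounds plus 3 SD, cut at about 70% in these data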;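 note: 0% = DMSO with NR2E3 transfected cells and 100% = cells lacking NR2E3 construct; higher means lower luciferase signal from less NR2E3 corepressor binding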
NR2E3 ag-2 – inhibitors of NR2E3-RetCOR corepressor binding, primary screen, NR2E3 agonist project, biochemical, TR-FRET, GST-NR2E3, biotin-RetCOR; Photoreceptor-specific nuclear receptor (Homo sapiens), Q9Y5X4; 1536-well; inhibition of corepressor binding, % at 4.78 µM; hit rate 0.12% among 320,000; AID 2300, 2010;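 active = percent inhibition above the cutoff of mean plus 3 SD of all tested compounds, set per screening campaign, cut at about 20% in these data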;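 note: 0% = DMSO wells and 100% = biotin wells as full block of FRET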
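System: GST-tagged NR2E3 plus biotinylated RetCOR corepressor; Buffer or medium: pH 7.5 Tris-based buffer; Probe or stimulus: RetCOR corepressor, biotinylated, 7 nM; Doses: compound at 4.8 µM, single dose; Schedule: 5 h incubation at 4 °C; Technique: time-resolved FRET; Evaluation: percent inhibition of TR-FRET ratio; Replication: one well per compound, singlicate testing.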
PG9 Ab binder – binders of HIV-1 gp120 antibody PG9, primary screen, biochemical, TR-FRET | HIV-1 gp120 / PG9 antibody interaction | TR-FRET gp120-PG9 antibody binding | inhibition, % at 6.7 µM | hit rate 0.43% among 360,000 | AID 624416, 2012; in the data active = inhibition above about 8.5%
NR1D1 modulator – modulators of Rev-erb alpha DNA binding, primary screen, biochemical, FITC-DNA, fluorescence polarization, uHTS | Nuclear receptor subfamily 1 group D member 1 (Homo sapiens), P20393 | Rev-erbα–FITC-DNA binding, 90 min | activity, % at 10 µM | hit rate 0.79% among 370,000 | AID 1259318, 2017;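 active = activity above about 14%, limit read from the data; passing the limit was not always enough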;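 note: 0% = DMSO wells with 35 nM protein and 100% = DMSO wells with 750 nM protein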
Target sequence (P20393 whole entry, looked up): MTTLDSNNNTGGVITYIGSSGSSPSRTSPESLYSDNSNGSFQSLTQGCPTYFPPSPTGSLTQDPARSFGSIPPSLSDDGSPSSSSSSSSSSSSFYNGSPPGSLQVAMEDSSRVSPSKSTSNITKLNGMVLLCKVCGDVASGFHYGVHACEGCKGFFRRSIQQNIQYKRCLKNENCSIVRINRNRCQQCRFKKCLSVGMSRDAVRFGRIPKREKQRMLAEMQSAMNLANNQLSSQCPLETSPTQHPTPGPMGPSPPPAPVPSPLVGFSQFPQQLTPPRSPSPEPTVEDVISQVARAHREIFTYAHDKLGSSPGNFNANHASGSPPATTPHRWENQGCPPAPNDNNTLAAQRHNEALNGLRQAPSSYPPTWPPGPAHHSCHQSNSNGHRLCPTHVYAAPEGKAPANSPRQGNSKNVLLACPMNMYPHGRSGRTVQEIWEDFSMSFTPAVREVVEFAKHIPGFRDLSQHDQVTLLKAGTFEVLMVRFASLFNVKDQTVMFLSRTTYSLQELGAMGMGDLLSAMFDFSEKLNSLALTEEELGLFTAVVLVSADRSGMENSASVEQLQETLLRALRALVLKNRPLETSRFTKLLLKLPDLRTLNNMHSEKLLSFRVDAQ
PG9 bind confirm – binders of anti-gp120 antibody PG9, confirmation, biochemical, TR-FRET | shares compounds with PG9 Ab binder | TR-FRET PG9 antibody binding | inhibition, % at 6.7 µM | hit rate 90% among 1,500 | AID 651571, 2012; in the data active = inhibition above about 9%
PGV04 counter – binders of control antibody PGV04, counter-screen for PG9 antibody binder project, biochemical, TR-FRET, distinct HIV envelope site; TR-FRET PGV04 antibody-gp120 binding; inhibition, % at 6.7 µM; hit rate 95% among 1,500; shares compounds with PG9 Ab binder; in the data active = inhibition above about 9.5%
Active calls of the source: *; . = not tested or not shown.

SMILES	NR2E3 ag-1	NR2E3 ag-2	PG9 Ab binder	NR1D1 modulator	PG9 bind confirm	PGV04 counter
COc1ccc(-c2cc(-n3c(C(F)(F)F)nc4ccccc43)n(CCC#N)n2)cc1	-1	2	2	5	.	.
CC(=O)c1cccc(NC(=O)CCc2nnc3ccc(NCc4ccc5c(c4)OCO5)nn23)c1	-11	-4	19*	13	23*	27*
Cc1ccc2nc(-c3ccc(NC(=O)CSc4nccc(=O)[nH]4)cc3)sc2c1	-49	4	12*	10	11*	36*
Cc1c(Br)c(O)c(Br)c2sc(=O)oc12	-3	2	18*	-3	11*	21*
Cc1ccccc1NC(=O)c1sc2nc3c(c(-c4ccco4)c2c1N)CCCC3	-32	-2	71*	4	62*	71*
Cc1ccc(S(=O)(=O)c2c(N)n(CCN3CCOCC3)c3nc4ccccc4nc23)cc1C	9	-3	26*	20	17*	29*
c1cc(C2OCCO2)cs1	5	.	-3	-1	.	.
CC1=C[C@]2(CN(CC3CC3)C3=N[C@H](c4ccccc4)CC(=O)N32)n2c(=O)n(-c3ccccc3)c(=O)n2C1	.	.	.	-3	.	.
O=C(CSc1nc(C2CC2)nc2ccccc12)Nc1ccccc1	6	0	2	6	.	.
O=C(CN1CCC(NC(=O)Nc2ccc(Cl)cc2)CC1)Nc1ccc2c(c1)OCCO2	.	.	.	0	.	.
COCCN(CCOC)S(=O)(=O)c1ccc(C(=O)Nc2nc(-c3ccncc3)cs2)cc1	22	7	16*	8	16*	21*
NS(=O)(=O)c1ccc(NC(=O)c2ccc(-c3ccccc3)cc2)cc1	-28	.	9.3*	3	13*	25*
CN(C)C(CNC(=O)CCc1nc2sc3c(c2c(=O)[nH]1)CCCC3)c1ccccc1 (stereo not drawn)	-2	3	0	-1	.	.
COc1cccc(-n2nnnc2SCC(=O)Nc2ccc(C(C)=O)cc2)c1	1	7	16*	14	24*	39*
Cc1cc(=O)n2c(C(=O)Nc3ccc(C(=O)OC(C)C)cc3)c(C(=O)Nc3ccccc3)sc2n1	-18	9	12*	18	22*	31*
Cc1cccc(C)c1-n1nnnc1C1(C)Cn2nccc2C(=O)N1Cc1ccc(F)cc1 (stereo not drawn)	.	.	.	-2	.	.
CC1(C)O[C@@H]2CC3C4C[C@H](F)C5=CC(=O)C=C[C@]5(C)[C@@]4(F)[C@@H](O)C[C@]3(C)[C@]2(C(=O)CO)O1 (stereo partly drawn)	.	.	.	-1	.	.
CCCCNS(=O)(=O)CC1NCc2cc(F)ccc21 (stereo not drawn)	.	.	.	5	.	.
CCOC(=O)CNC(=O)CSc1nc2c(C)cccc2cc1CC	14	6	5	-2	.	.
Cc1cc(C)cc(NC(=O)NCCCN2CCN(c3ccc(F)cc3)CC2)c1	.	.	.	3	.	.
CCc1cc2cc3c(cc2nc1SCC(=O)OC(C)C)OCO3	4	-2	-1	3	.	.
O=C(CSc1nc2[nH]ncc2c(=O)[nH]1)Nc1cccc(Cl)c1	-16	-1	2	0	.	.
CCOC(=O)c1c(C)[nH]c(C(=O)COC(=O)COc2ccc(OC)cc2)c1C	3	5	35*	-2	35*	53*
Cc1cccc(-c2nnc(NC(=O)c3ccc(N4C(=O)CCC4=O)cc3)s2)c1	-25	-11	17*	8	4	12*
O=C(O)c1cc2nc(-c3cccs3)cc(C(F)(F)F)n2n1	5	0	-1	-20	.	.
SMILES	NR2E3 ag-1	NR2E3 ag-2	PG9 Ab binder	NR1D1 modulator	PG9 bind confirm	PGV04 counter
Cc1nc2cc(C(=O)N3CCN(C(=O)C(C)(C)C)CC3)ccc2n1C1CCCC1	.	.	.	-5	.	.
Cc1ccc([C@H]2C(C(=O)O)=C[C@@H](CC3CCCC3)N2S(=O)(=O)c2ccc(C)cc2)cc1	-4	.	1	6	.	.
O=C(OCc1ccccc1)N1CCC2CC1c1ccc(-c3cccc(F)c3)cc12 (stereo not drawn)	30	.	-1	3	.	.
C[C@H](O)[C@@H]1CN2CCc3ccc(-c4ccc5c(c4)OCO5)cc3[C@@H]2C[C@@H]1N(C)CC1CCCCC1	.	.	.	7	.	.
CCOC(=O)Cn1c(=NC(=O)CSC(C)=O)sc2cc(F)ccc21	-20	8	40*	2	69*	80*
CCOC(=O)Cn1c(=NC(=O)CC)sc2c(C)cc(C)cc21	2	-5	11*	2	15*	23*
COc1cccc(NC(=O)N2CC[C@@H]3[C@H]2c2cc(-c4cccc(C#N)c4)ccc2N(C)[C@@H]3CO)c1	.	.	.	3	.	.
COc1ccc2ccc(OCC(=O)Nc3cc(C)on3)cc2c1	-13	3	21*	10	25*	34*
COc1cc(C)ccc1OCC(=O)OCC(=O)c1[nH]c(C)c(C(C)=O)c1C	-19	.	0	-4	.	.
CCn1c(SCC(=O)Nc2nc3ccccc3s2)nnc1-c1ccc(Br)cc1	14	0	21*	-1	23*	35*
Cc1nc2c(sc3nc(N4CCOCC4)c4c(c32)CC(C)(C)OC4)c(-c2ccccc2)c1C(=O)O	-17	15	16*	5	26*	32*
COC(=O)C[C@H]1CC[C@H]2[C@H](COc3ccc(NC(=O)c4cccs4)cc3C(=O)N2C)O1	.	.	.	-3	.	.
Cc1nc(NCC2CCCO2)c2nnn(Cc3ccccc3Cl)c2n1 (stereo not drawn)	-2	-3	.	-1	.	.
CSc1nc2sc3c(c2c(=S)[nH]1)CC(C)(C)OC3	-7	.	12*	-2	44*	73*
O=C(NC1CCCCC1)C1c2ccccc2OCC(=O)N1CC(F)(F)F (stereo not drawn)	-22	.	0	3	.	.
Cc1cccc(-n2c(SCC(N)=O)nc3c(c2=O)C2(CCCC2)Cc2ccccc2-3)c1	1	12	19*	-3	20*	25*
CCOC(=O)C1(C)CCN1C(=O)c1ccccc1C(F)(F)F (stereo not drawn)	38	.	-1	8	.	.
O=c1cc(-c2ccccc2)oc2ccc3ccccc3c12	-89	.	15*	13	16*	24*
Cc1ccc(-n2nc3c(c2NC(=O)c2ccccc2Br)CS(=O)C3)cc1 (stereo not drawn)	-9	2	8.8*	-2	8	15*
Brc1ccc(Br)c2cnccc12	-41	.	13*	18	26*	35*
O=C(Nc1ccccc1[N+](=O)[O-])NC1CCCCN(Cc2ccc(Cl)cc2)C1=O (stereo not drawn)	.	.	.	7	.	.
